Calls of active or inactive are those of the source. The calls are words filed in the database; no cut-off is given here.

For one data set, the target named is Cruzipain (Trypanosoma cruzi, UniProt P25779). Description: Inhibition of Trypanosoma cruzi cruzain.
Data set [1] addresses T1, Cathepsin B (Homo sapiens, UniProt P07858). Description: Reversible inhibition of human cathepsin B assessed as enzyme activity recovery at 0.1 to 5 times IC50 preincubated for 5 mins followed by substrate addition measured up to 1500 sec by dilution assay.
A further data set concerns the target Rhodesain (Trypanosoma brucei rhodesiense, UniProt Q95PM0). The data set is described as follows: Inhibition of Trypanosoma brucei rhodesiense rhodesain expressed in Pichia pastoris using Cbz-Phe-Arg-AMC as substrate after 15 to 30 mins by fluorescence spectrophotometric analysis.
Data set [2] deals with T1, Cathepsin B. The data set is described as follows: Inhibition of human cathepsin B.
For data set [3], the target named is T2, Procathepsin L (Homo sapiens, UniProt P07711). Description: Inhibition of human cathepsin L.
Target sequence in this assay (P07711 whole entry): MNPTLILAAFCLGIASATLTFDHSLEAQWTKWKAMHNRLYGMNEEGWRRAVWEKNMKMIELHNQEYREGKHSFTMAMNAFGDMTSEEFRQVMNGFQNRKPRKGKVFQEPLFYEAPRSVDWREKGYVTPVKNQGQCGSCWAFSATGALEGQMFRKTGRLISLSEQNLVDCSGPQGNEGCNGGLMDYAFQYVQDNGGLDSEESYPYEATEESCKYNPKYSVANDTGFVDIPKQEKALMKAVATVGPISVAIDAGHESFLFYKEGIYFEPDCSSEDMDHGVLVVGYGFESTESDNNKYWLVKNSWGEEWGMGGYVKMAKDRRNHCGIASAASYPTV
The target in data set [4] is T2, Procathepsin L. Description: Reversible inhibition of human cathepsin L assessed as enzyme activity recovery at 0.1 to 5 times IC50 preincubated for 5 mins followed by substrate addition measured up to 1500 sec by dilution assay.
Target sequence in this assay (P07711 114-333 limits assumed): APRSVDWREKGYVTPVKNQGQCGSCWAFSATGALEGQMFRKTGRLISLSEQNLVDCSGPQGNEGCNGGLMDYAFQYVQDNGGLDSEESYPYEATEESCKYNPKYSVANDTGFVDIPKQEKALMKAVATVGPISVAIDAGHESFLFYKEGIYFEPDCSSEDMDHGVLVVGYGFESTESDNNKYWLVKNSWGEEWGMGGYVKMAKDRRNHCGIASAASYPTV
Data set [5] deals with Rhodesain (Trypanosoma brucei rhodesiense) (UniProt Q95PM0). The data set is described as follows: Binding affinity to Trypanosoma brucei rhodesiense 15N-labeled rhodesain expressed in Pichia pastoris at 1:1 molar ratio of protein:inhibitor incubated for 15 mins by 1H[…]TROSY-HSQC spectra analysis. In outline: (§1)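 15N-labelled rhodesain was mixed with inhibitor at 1:1 mol/mol, incubated 15 min, and a 1H–15N TROSY-HSQC spectrum was recorded. Inhibitor in DMSO-d6 was then added to reach a 1:3 protein/inhibitor ratio, incubated a further 7 min, and the spectrum was re-recorded.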

For data set [6] the target is unchanged. The data set is described as follows: Reversible inhibition of Trypanosoma brucei rhodesiense rhodesain assessed as enzyme activity recovery preincubated for 5 mins followed by substrate addition measured after 120 mins by dialysis assay relative to control. Set-up: scale not given: the % may be the effect or the level left.
Data set [7] is described as follows: Stability of the compound in HMI-9 medium after 24 hrs. Type of data set: physicochemical.
For data set [8], the target named is Rhodesain (Trypanosoma brucei rhodesiense) (UniProt Q95PM0). The data set is described as follows: Reversible inhibition of Trypanosoma brucei rhodesiense rhodesain assessed as enzyme activity recovery preincubated for 5 mins followed by substrate addition measured after 30 mins by dialysis assay relative to control. Set-up: scale not given: the % may be the effect or the level left.

In data set [9] the test system is Trypanosoma brucei brucei. The data set is described as follows: Antitrypanosomal activity against Trypanosoma brucei brucei expressing BS449 after 24 hrs by ATPlite-luciferase reporter gene assay. Type of data set: functional. For orientation: Cellular ATP, detected with luciferase, serves as a proxy for viable cell number.
Data set [10] has as its system Trypanosoma brucei brucei. The data set is described as follows: Antitrypanosomal activity against Trypanosoma brucei brucei expressing BS449 after 48 hrs by ATPlite-luciferase reporter gene assay. The class given is functional.
Data set [11] has as its target Rhodesain (Trypanosoma brucei rhodesiense) (UniProt Q95PM0). Description: Reversible inhibition of Trypanosoma brucei rhodesiense rhodesain assessed as enzyme activity recovery preincubated for 5 mins followed by substrate addition measured after 60 mins by dialysis assay relative to control. Set-up: scale not given: the % may be the effect or the level left.
Data set [12] has the same target. Description: Reversible inhibition of Trypanosoma brucei rhodesiense rhodesain assessed as enzyme activity recovery preincubated for 5 mins followed by substrate addition measured after 90 mins by dialysis assay relative to control. Also noted: scale not given: the % may be the effect or the level left.
Data set [13] has the same target. The data set is described as follows: Binding affinity to Trypanosoma brucei rhodesiense 15N-labeled rhodesain expressed in Pichia pastoris at 1:3 molar ratio of protein:inhibitor incubated for 22 mins by 1H[…]TROSY-HSQC spectra analysis. In outline:
as §1

For data set [14], the system named is Trypanosoma brucei brucei. Description: Antitrypanosomal activity against Trypanosoma brucei brucei expressing BS449 after 72 hrs by ATPlite-luciferase reporter gene assay. Type of data set: functional.

Cruzipain, sequence (P25779 whole entry): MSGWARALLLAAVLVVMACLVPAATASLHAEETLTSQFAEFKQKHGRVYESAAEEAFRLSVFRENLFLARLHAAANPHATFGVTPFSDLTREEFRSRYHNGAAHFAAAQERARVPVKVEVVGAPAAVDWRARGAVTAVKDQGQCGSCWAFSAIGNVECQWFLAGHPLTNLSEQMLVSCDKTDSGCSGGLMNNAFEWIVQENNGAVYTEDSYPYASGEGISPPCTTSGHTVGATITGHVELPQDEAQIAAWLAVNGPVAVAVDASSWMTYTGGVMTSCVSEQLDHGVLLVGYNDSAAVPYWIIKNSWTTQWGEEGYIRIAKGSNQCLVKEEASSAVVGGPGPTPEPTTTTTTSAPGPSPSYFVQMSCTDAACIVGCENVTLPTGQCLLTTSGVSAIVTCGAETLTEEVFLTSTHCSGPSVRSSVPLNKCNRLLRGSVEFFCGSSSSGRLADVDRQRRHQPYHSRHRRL
Rhodesain, sequence (Q95PM0 whole entry): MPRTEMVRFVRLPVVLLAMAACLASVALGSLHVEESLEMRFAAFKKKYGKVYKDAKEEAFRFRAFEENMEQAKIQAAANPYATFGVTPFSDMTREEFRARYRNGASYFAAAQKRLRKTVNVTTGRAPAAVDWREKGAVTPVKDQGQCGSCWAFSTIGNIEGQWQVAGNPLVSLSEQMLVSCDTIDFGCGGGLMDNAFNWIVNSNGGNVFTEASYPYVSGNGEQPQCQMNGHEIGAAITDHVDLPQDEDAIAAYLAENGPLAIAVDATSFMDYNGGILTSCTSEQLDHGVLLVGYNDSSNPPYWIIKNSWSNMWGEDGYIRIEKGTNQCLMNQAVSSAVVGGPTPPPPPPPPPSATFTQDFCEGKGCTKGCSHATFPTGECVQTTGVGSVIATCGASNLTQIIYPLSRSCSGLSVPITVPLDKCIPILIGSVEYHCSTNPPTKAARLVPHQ
Rhodesain (Trypanosoma brucei rhodesiense), sequence (Q95PM0 1-450): as the sequence (Q95PM0 whole entry) above

Take `CC(C)C[C@H](NC(=O)OCc1ccccc1)C(=O)N[C@@H](C)/C=C/[N+](=O)[O-]`: the Ki (commonly a dissociation constant, usually derived from enzyme kinetics or from competition with a known ligand) at Cruzipain was 130 nM; at Rhodesain it was 30 nM; at Cathepsin B [2], 310 nM; on Procathepsin L [3] it was 200 nM. Also, the inhibition result on Cathepsin B [1] is “Active”.

Regarding `C/C(=C\[C@H](C)NC(=O)[C@H](Cc1ccccc1)NC(=O)OCc1ccccc1)[N+](=O)[O-]`, the inhibitory constant (Ki) at Rhodesain is 50 nM; at Cathepsin B [2], 6300 nM; on Procathepsin L [3], 280 nM.

Regarding `CC(C)C[C@H](NC(=O)OCc1ccccc1)C(=O)N[C@H](/C=C/[N+](=O)[O-])Cc1ccccc1`, the Ki at Cruzipain was determined as 28 nM; on Rhodesain it was 18 nM; on Cathepsin B [2] it was 710 nM; at Procathepsin L [3] it was 49 nM. Also, at Procathepsin L [4], the “reversible inhibition (enzyme activity recovery)” value (“reversible inhibition” for short) is “Active”.

Regarding `CC(C)C[C@@H](/C=C/[N+](=O)[O-])NC(=O)[C@H](Cc1ccccc1)NC(=O)OCc1ccccc1`, the outcome in data set [5] and in [13] was Active. Besides, the inhibitory constant (Ki) at Cruzipain was 16 nM; at Rhodesain, 6.5 nM; on Cathepsin B [2], 68 nM; at Procathepsin L [3], 30 nM. Further, the Activity came out at 47% in data set [6], 16% in [8], 24% in data set [11] and 29% in data set [12]. For the same molecule, the Stability result in data set [7] was “Unstable”. For the same molecule, the EC50 (as a rule, the concentration at which the effect is half-maximal) worked out at 990 nM in data set [9], 1310 nM in data set [10] and 2060 nM in data set [14]. Also, the “reversible inhibition” value at Procathepsin L [4] is “Active”.

For `C[C@@H](/C=C/[N+](=O)[O-])NC(=O)[C@H](Cc1ccccc1)NC(=O)OCc1ccccc1`, the Ki is 0.44 nM on Cruzipain, 0.49 nM on Rhodesain, 8 nM on Cathepsin B [2] and 11 nM at Procathepsin L [3]. In [7], the Stability result is listed as “Unstable”. Moreover, the figures for the EC50 in data set [9], in data set [10] and in data set [14] were 5640 nM, 7170 nM and 10800 nM, respectively. Also, the “reversible inhibition” value at Procathepsin L [4] is “Active”.

As for `O=C(N[C@@H](Cc1ccccc1)C(=O)N[C@H](/C=C/[N+](=O)[O-])CCc1ccccc1)OCc1ccccc1`, the Ki is 11 nM on Cruzipain, 4.2 nM on Rhodesain, 34 nM at Cathepsin B [2] and 19.6 nM on Procathepsin L [3]. Further, in [7], the Stability result is reported as “Unstable”. Besides, the results for the EC50 in data set [9], in data set [10] and in data set [14] were 1620 nM, 2100 nM and 3450 nM, respectively.

For `C/C(=C\[C@H](C)NC(=O)[C@H](CC(C)C)NC(=O)OCc1ccccc1)[N+](=O)[O-]`, the Ki at Rhodesain turned out to be 544 nM; at Cathepsin B [2], 3200 nM; at Procathepsin L [3], 2020 nM.

Consider `CC(C)C[C@H](NC(=O)OCc1ccccc1)C(=O)N[C@H](/C=C/[N+](=O)[O-])CCc1ccccc1`, for which the Ki on Cruzipain worked out at 17 nM; on Rhodesain, 14 nM; on Cathepsin B [2], 72 nM; on Procathepsin L [3], 27 nM. Also, the Activity was determined as 110% in data set [6], 22% in data set [8], 46% in data set [11] and 76% in data set [12].

For the molecule `N=C(NCCCCCCNC(=N)NC(=N)Nc1ccc(Cl)cc1)NC(=N)Nc1ccc(Cl)cc1` [CHLORHEXIDINE], the values for the EC50 in [9], in [10] and in [14] were 430 nM, 410 nM and 430 nM, respectively.

In the case of `CC(C)C[C@@H](/C=C/[N+](=O)[O-])NC(=O)[C@H](CC(C)C)NC(=O)OCc1ccccc1`, the Ki came to 25 nM on Cruzipain, 18.4 nM at Rhodesain, 210 nM at Cathepsin B [2] and 46 nM on Procathepsin L [3]. The Activity in data set [6] was 49%; in data set [8], 17%; in data set [11], 26%; in data set [12] it was 35%. Further, the inhibition entry on Cathepsin B [1] was “Active”. For the same molecule, on Procathepsin L [4], the “reversible inhibition” value is “Active”.

Regarding `CN1CCN(C(=O)N[C@@H](Cc2ccccc2)C(=O)N[C@H](/C=C/S(=O)(=O)c2ccccc2)CCc2ccccc2)CC1`, the Activity in [6] stood at 3%; in [8], 0%; in data set [11] it was 2%; in data set [12] it was 0%.

For `O=C(N[C@@H](Cc1ccccc1)C(=O)N[C@H](/C=C/[N+](=O)[O-])Cc1ccccc1)OCc1ccccc1`, the Ki on Cruzipain amounted to 130 nM; at Rhodesain, 29 nM; at Cathepsin B [2], 310 nM; on Procathepsin L [3], 110 nM.
